{
  "source": "ChEMBL document CHEMBL1158078",
  "about": "“Integerrimides A and B, cyclic heptapeptides from the latex of Jatropha integerrima” (J Nat Prod, 2006)",
  "key": {"[1]": {"tested_on": "Human alphaherpesvirus 1", "assay": "Antiviral activity against HSV1 ATCC VR260 by colorimetry", "format": "functional, organism-based", "in_short": "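HSV-1 strain ATCC VR 260; colorimetric method; compounds tested at 50 μg/mL; acyclovir as positive control.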"}, "[2]": {"tested_on": "Candida albicans", "assay": "Antimicrobial activity against Candida albicans ATCC 90028 by tetrazolium/formazan assay", "format": "functional, organism-based", "in_short": "(§1)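 Candida albicans ATCC 90028 tested by tetrazolium/formazan assay; compounds at 50 μg/mL.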"}, "[3]": {"species_on_record": "Gallus gallus", "assay": "Inhibition of neurite outgrowth in E7 chicken spinal cord neurons at 50 uM after 2 days", "format": "functional", "in_short": "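Spinal cord (anterior) from 7-day chicken embryos dissociated with trypsin/DNAseI at 37 °C for 20 min, washed in HEPES-buffered medium. 50 000 cells plated per 1 cm² on polylysine/fibronectin coating in HBM with 10% FCS at 37 °C, no CO₂. Cultured with or without compound (10 or 50 μM) for 2 days; neurites scored by phase-contrast microscopy.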"}, "[4]": {"tested_on": "Human alphaherpesvirus 1", "assay": "Antiviral activity against HSV1 ATCC VR260 at 50 ug/mL by colorimetry", "format": "functional, organism-based", "in_short": "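Against HSV-1 strain ATCC VR 260, colorimetric method; compounds at 50 μg/mL; acyclovir as positive control.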"}, "[5]": {"tested_on": "IPC-298", "assay": "Cytotoxicity against human IPC298 cells assessed as apoptotic cell nuclei level at 50 uM after 2 days", "format": "functional, cell-based", "in_short": "(§2)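 IPC-298 melanoma cells grown in DMEM/Ham's F12 with stabilized L-glutamine, 10% heat-inactivated FCS, penicillin/streptomycin. Plated at 100 000 cells per cm², cultured with or without compound (10 and 50 μM) for 2 days. Viable cells counted on phase-contrast digital pictures as cells per 0.36 mm². Debris and apoptotic nuclei judged by microscopy.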"}, "[6]": {"species_on_record": "Homo sapiens", "assay": "Effect on cell viability of human Capan II cells assessed as cell morphology changes at 50 uM after 20 h"}, "[7]": {"assay": "Toxicity against chicken medulla neurons assessed as effect on cell viability at 50 uM after 24 hrs", "set-up": "species or system Gallus gallus"}, "[8]": {"tested_on": "Capan-2", "assay": "Inhibition of cell migration of human Capan 2 cells at 50 uM after 20 h by scratch migration assay", "conditions": "Capan-2, 20 h"}, "[9]": {"tested_on": "Candida albicans", "assay": "Antimicrobial activity against Candida albicans ATCC 90028 at 50 ug/mL by tetrazolium/formazan assay", "format": "functional, organism-based", "in_short": "as §1"}, "[10]": {"assay": "Toxicity against E7 chicken spinal cord neurons assessed as effect on cell viability at 50 uM after 2 days", "set-up": "species or system Gallus gallus", "conditions": "48 h"}, "[11]": {"tested_on": "IPC-298", "assay": "Cytotoxicity against human IPC298 cells assessed as cell debris level at 50 uM after 2 days", "format": "functional, cell-based", "in_short": "as §2"}, "[12]": {"species_on_record": "Gallus gallus", "assay": "Inhibition of blebbistatin-induced neurite outgrowth in chicken medulla neurons at 50 uM after 24 hrs", "format": "functional"}, "[13]": {"tested_on": "Plasmodium falciparum", "assay": "Antimalarial activity against multidrug-resistant Plasmodium falciparum K1 at 10 ug/mL", "format": "functional, organism-based", "in_short": "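P. falciparum K1 maintained in continuous culture; in vitro activity quantified by microculture radioisotope technique; compounds tested at 10 μg/mL.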"}, "[14]": {"tested_on": "IPC-298", "assay": "Antiproliferative activity against human IPC298 cells assessed as cell density at 50 uM after 2 days", "format": "functional", "in_short": "as §2"}, "[15]": {"tested_on": "Mycobacterium tuberculosis", "assay": "Antimycobacterial activity"}},
  "note": "Active and inactive are the calls of the source. No cut-off for these calls is given here. Residues, ends and D or L forms follow the SMILES beside them.",
  "data": [
    {"smiles": "Nc1nc2c(ncn2COCCO)c(=O)[nH]1", "note": "[ACYCLOVIR]", "values": [
      {"measurement": "IC50", "setting": "[1]", "result": 0.5, "unit": "µg/mL"}
    ]},
    {"smiles": "C[C@@H]1[C@H](O)[C@@H](C)/C=C/C=C/C=C/C=C/C=C/C=C/C=C/[C@H](O[C@@H]2O[C@H](C)[C@@H](O)[C@H](N)[C@@H]2O)C[C@@H]2O[C@](O)(C[C@@H](O)C[C@@H](O)[C@H](O)CC[C@@H](O)C[C@@H](O)CC(=O)O[C@H]1C)C[C@H](O)[C@H]2C(=O)O", "note": "[AMPHOTERICIN B]", "values": [
      {"measurement": "IC50", "setting": "[2]", "result": 0.08, "unit": "µg/mL"}
    ]},
    {"smiles": "CC(C)C[C@@H]1NC(=O)CNC(=O)[C@H](Cc2c[nH]c3ccccc23)NC(=O)[C@@H]2CCCN2C(=O)[C@H]([C@@H](C)O)NC(=O)[C@H](CC(C)C)NC(=O)[C@H](CC(C)C)NC1=O", "note": "[INTEGERRIMIDE A] (cyclo(GLLLTPW))", "values": [
      {"measurement": "Activity", "setting": "[3]", "result": "Active"},
      {"measurement": "Activity", "setting": "[4]", "result": "inactive"},
      {"measurement": "Activity", "setting": "[5]", "result": "inactive"},
      {"measurement": "Activity", "setting": "[6]", "result": "inactive"},
      {"measurement": "Activity", "setting": "[7]", "result": "Non-toxic"},
      {"measurement": "inhibition at 50 µM", "setting": "[8]", "result": 30, "unit": "%"},
      {"measurement": "Activity", "setting": "[9]", "result": "inactive"},
      {"measurement": "Activity", "setting": "[10]", "result": "Non-toxic"},
      {"measurement": "Activity", "setting": "[11]", "result": "inactive"},
      {"measurement": "Activity", "setting": "[12]", "result": "Active"},
      {"measurement": "Activity", "setting": "[13]", "result": "inactive"},
      {"measurement": "Activity", "setting": "[14]", "result": 40, "unit": "%"}
    ]},
    {"smiles": "CC(C)C[C@@H]1NC(=O)[C@H](C)NC(=O)[C@H](Cc2c[nH]c3ccccc23)NC(=O)[C@@H]2CCCN2C(=O)[C@H](CO)NC(=O)[C@H](C(C)C)NC(=O)[C@H](CC(C)C)NC1=O", "note": "[INTEGERRIMIDE B] (cyclo(ALLVSPW))", "values": [
      {"measurement": "Activity", "setting": "[3]", "result": "Active"},
      {"measurement": "Activity", "setting": "[4]", "result": "inactive"},
      {"measurement": "Activity", "setting": "[5]", "result": "inactive"},
      {"measurement": "Activity", "setting": "[6]", "result": "inactive"},
      {"measurement": "Activity", "setting": "[7]", "result": "Non-toxic"},
      {"measurement": "inhibition at 50 µM", "setting": "[8]", "result": 20, "unit": "%"},
      {"measurement": "Activity", "setting": "[9]", "result": "inactive"},
      {"measurement": "Activity", "setting": "[10]", "result": "Non-toxic"},
      {"measurement": "Activity", "setting": "[11]", "result": "inactive"},
      {"measurement": "Activity", "setting": "[13]", "result": "inactive"},
      {"measurement": "Activity", "setting": "[14]", "result": 40, "unit": "%"}
    ]},
    {"smiles": "NNC(=O)c1ccncc1", "note": "[ISONIAZID]", "values": [
      {"measurement": "MIC", "setting": "[15]", "result": 0.1, "unit": "µg/mL"}
    ]},
    {"smiles": "NC[C@H]1O[C@H](O[C@H]2[C@H](O)[C@@H](O[C@H]3O[C@H](CO)[C@@H](O)[C@H](N)[C@H]3O)[C@H](N)C[C@@H]2N)[C@H](O)[C@@H](O)[C@@H]1O", "note": "[KANAMYCIN]", "values": [
      {"measurement": "MIC", "setting": "[15]", "result": 2.5, "unit": "µg/mL"}
    ]},
    {"smiles": "CO[C@H]1/C=C/O[C@@]2(C)Oc3c(C)c(O)c4c(O)c(c(/C=N/N5CCN(C)CC5)c(O)c4c3C2=O)NC(=O)/C(C)=C\\C=C\\[C@H](C)[C@H](O)[C@@H](C)[C@@H](O)[C@@H](C)[C@H](OC(C)=O)[C@@H]1C", "note": "[RIFAMPIN]", "values": [
      {"measurement": "MIC", "setting": "[15]", "result": 0.0023, "unit": "µg/mL"}
    ]}
  ]
}
